Results gathered from unrelated publications.
Compare with care: the assays were run in different laboratories.
Organism: Human immunodeficiency virus 1
Effect on: viral replication

C[C@@H](O[C@H]1OCCN(Cc2n[nH]c(=O)[nH]2)[C@H]1c1ccc(F)cc1)c1cc(C(F)(F)F)cc(C(F)(F)F)c1  IC50 (inhibitor; human PBMC; clinical isolate): 6370 nM
Cc1c(O)cccc1C(=O)N[C@@H](CSc1ccccc1)[C@H](O)CN1C[C@H]2CCCC[C@H]2C[C@H]1C(=O)NC(C)(C)C  IC50 (human PBMC): 12 nM
CC(C)CN(C[C@@H](O)[C@H](Cc1ccccc1)NC(=O)O[C@H]1CCO[C@H]2OCC[C@H]21)S(=O)(=O)c1ccc(B(O)O)cc1  IC50 (inhibitor; MT2): 120 nM
CC(C)Nc1cccnc1N1CCN(C(=O)c2cc3cc(NS(C)(=O)=O)ccc3[nH]2)CC1  IC50 (inhibitor; human PBMC; clinical isolate): 30.6 nM
COc1ccccc1NC(=O)c1ccccc1Cl  IC50 (MT4): > 50000 nM
CC(C)c1nc(CN(C)C(=O)N[C@H](C(=O)N[C@@H](Cc2ccccc2)C[C@H](O)[C@H](Cc2ccccc2)NC(=O)OCc2cncs2)C(C)C)cs1  IC90 (inhibitor; human PBMC; clinical isolate): 92.3 nM
CC(C)CN(C[C@@H](O)[C@H](Cc1ccccc1)NC(=O)O[C@H]1CCO[C@H]2OCC[C@H]21)S(=O)(=O)c1ccc(C(=O)O)cc1  IC50 (inhibitor; MT2): > 1000 nM
Cc1cn([C@H]2C[C@H](N=[N+]=[N-])[C@@H](CO)O2)c(=O)[nH]c1=O  IC90 (human PBMC; clinical isolate): > 1000 nM
Cc1cccc(C)c1OCC(=O)N[C@@H](Cc1ccccc1)[C@@H](O)C[C@H](Cc1ccccc1)NC(=O)[C@H](C(C)C)N1CCCNC1=O  IC50 (MT4): 13 nM
CC(C)CN(C[C@@H](O)[C@H](Cc1ccccc1)NC(=O)O[C@H]1CO[C@H]2OCC[C@H]21)S(=O)(=O)c1ccc(N)cc1  IC50 (MT2): 3.3 nM
CSCC[C@H](NC(C)=O)C(=O)N[C@@H](CC(C)C)C(=O)N[C@@H](CCCNC(=N)N)C(=O)N[C@@H](Cc1c[nH]c2ccccc12)C(=O)N[C@@H](CO)C(=O)N[C@@H](CCCNC(=N)N)C(=O)N[C@@H](CCCCN)C(=O)N[C@@H](CC(C)C)C(=O)N1CCC[C@H]1C(=O)N[C@@H](CS)C(=O)N[C@H](C(=O)N[C@@H](CO)C(=O)O)C(C)C  IC50 (inhibitor; TZM-bl): > 10000 nM
CC(C)CN(C[C@@H](O)[C@H](Cc1ccccc1)NC(=O)O[C@H]1CO[C@H]2OCC[C@H]21)S(=O)(=O)c1ccc(B(O)O)cc1  IC50 (MT4): 48.9 nM
